Assay results collected from several papers.
Compare with care: the assays were run in different laboratories.
Target: Histamine H1 receptor (HRH1, Homo sapiens, UniProt P35367)

| SMILES | read-out | technique | notes | Ki |
| --- | --- | --- | --- | --- |
| N#Cc1cc(Cn2c(N3CCCC3)nc3ccccc32)ccc1F | cell-free assay | radioligand |  | 2570 nM |
| CC(C)c1nc2cc(OCCCCN3CCN(c4cccc5c4OCCO5)CC3)ccc2s1 | ligand displacement | radioligand |  | 52 nM |
| CN(C)c1ccc(/C=C2\CCc3ccc(OCc4ccc(OCCCN5CCCCC5)cc4)cc3C2=O)cc1 | ligand displacement | radioligand | cell membranes | 4230 nM |
| CCCCN1CCC(COC(=O)c2ccc(N)c(OCF)c2)CC1 | cell-free assay | radioligand |  | > 10000 nM |
| CNc1nc2cc(OCCCCN3CCC(c4cccc(Cl)c4Cl)CC3)ccc2s1 | ligand displacement | radioligand |  | 28 nM |
| CN(C)CCOC1c2ccccc2CCc2ccccc21 | cell-free assay | radioligand |  | 1.26 nM |
| O=C1CCCc2cc(OCCCN3CCCCC3)ccc21 | ligand displacement | radioligand | cell membranes | 3470 nM |
| CN1CCN(C2c3ccccc3C=Cc3ccccc32)CC1 | cell-free assay | radioligand |  | 2 nM |
| O=C1NC(=O)C(c2ccccc2)(c2ccc(OCCCN3CCCCC3)cc2)N1 (stereo not shown) | ligand displacement | radioligand | cell membranes | 6150 nM |
| CN(C)CCOC1c2ccccc2C=Cc2ccccc21 | cell-free assay | radioligand |  | 0.316 nM |
| CN(C)c1ccc(/C=C/C=C2\CCc3ccc(OCc4ccc(OCCCN5CCCCC5)cc4)cc3C2=O)cc1 | ligand displacement | radioligand | cell membranes | 1840 nM |
| CN1CCC(=C2c3ccccc3CCc3cccnc32)CC1 | cell-free assay |  |  | 0.0631 nM |
| O=C1CCCc2ccc(OCCCN3CCCCC3)cc21 | ligand displacement | radioligand | cell membranes | 3720 nM |
